From PMC4738094 (Bioorganic & medicinal chemistry, 2015)
“Also recorded” adds a separate entry of the source.

Tested on: not given
Assay: not given
Conditions: ref [74]; cited from earlier work

Structure (SMILES) | standard reduction potential
Oc1ccccc1O [catechol] | 530 mV
Oc1ccc(O)cc1 [hydroquinone] | 459 mV
Oc1cccc(O)c1 [resorcinol] | 720 mV

Tested on: Neuro-2A neuroblastoma cells
Assay: MTT cell viability assay under Aβ-induced cytotoxicity
Type: cell-based, Murine
Conditions: Neuro-2A cells exposed to Aβ
Procedure, shortened: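 Neuro-2A cells grown in DMEM with 10% FBS and penicillin-streptomycin at 37°C, 5% CO2. Cells briefly trypsinised, seeded at 2,000–4,000 cells/mL, and rested 6 h. Aβ25–35 (from 833 µM solution), test compound (from 250 µM solution) and MTT were added together for 6 h. Extraction buffer (acetic acid/SDS in DMF/water, pH 4.7) was then added, with 6 h shaking in the dark at 37°C. A570 was expressed relative to an Aβ-free control.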

Structure (SMILES) | protection of cells against Aβ/ROS-induced stress (in words)
O=C(/C=C/c1ccc(O)c(O)c1)c1cccc(O)c1 [Compound 8, (E)-3-(3,4-dihydroxyphenyl)-1-(3-hydroxyphenyl)prop-2-en-1-one] | only modest protection
O=C(/C=C/c1ccc(O)c(O)c1)c1ccc(O)cc1 [Compound 9, (E)-3-(3,4-dihydroxyphenyl)-1-(4-hydroxyphenyl)prop-2-en-1-one] | increased cell viability at a modest but noticeable level
O=C(/C=C/c1cccc(O)c1)c1ccc(O)cc1O [Compound 10, (E)-1-(2,4-dihydroxyphenyl)-3-(3-hydroxyphenyl)prop-2-en-1-one] | poor rescue compound
O=C(/C=C/c1ccc(O)c(O)c1)c1c(O)cccc1O [Compound 11, (E)-1-(2,6-dihydroxyphenyl)-3-(3,4-dihydroxyphenyl)prop-2-en-1-one] | increased cell viability at a modest but noticeable level
O=C(/C=C/c1ccc(O)c(O)c1)c1cc(O)ccc1O [Compound 12, (E)-1-(2,5-dihydroxyphenyl)-3-(3,4-dihydroxyphenyl)prop-2-en-1-one] | good rescue properties; also recorded: increased cell viability at a modest but noticeable level
O=C(/C=C/c1ccc(O)c(O)c1)c1ccc(O)c(O)c1 [Compound 13, (E)-1,3-bis(3,4-dihydroxyphenyl)prop-2-en-1-one] | increased cell viability at a modest but noticeable level
O=C(/C=C/c1ccc(O)c(O)c1)c1cc(O)cc(O)c1 [Compound 14, (E)-3-(3,4-dihydroxyphenyl)-1-(3,5-dihydroxyphenyl)prop-2-en-1-one] | increased cell viability at a modest but noticeable level
O=C(/C=C/c1ccc(O)c(O)c1)c1ccc(O)cc1O [Compound 15, (E)-1-(2,4-dihydroxyphenyl)-3-(3,4-dihydroxyphenyl)prop-2-en-1-one] | best level of protection
O=C(/C=C/c1cccc(O)c1O)c1ccc(O)c(O)c1 [Compound 16, (E)-3-(2,3-dihydroxyphenyl)-1-(3,4-dihydroxyphenyl)prop-2-en-1-one] | increased cell viability at a modest but noticeable level
O=C(/C=C/c1cc(O)ccc1O)c1ccc(O)c(O)c1 [Compound 17, (E)-3-(2,5-dihydroxyphenyl)-1-(3,4-dihydroxyphenyl)prop-2-en-1-one] | best level of protection
O=C(/C=C/c1ccc(O)c(O)c1)c1ccc(O)c(O)c1O [Compound 18, (E)-3-(3,4-dihydroxyphenyl)-1-(2,3,4-trihydroxyphenyl)prop-2-en-1-one] | best level of protection
O=C(/C=C/c1ccc(O)c(O)c1O)c1ccc(O)c(O)c1 [Compound 19, (E)-1-(3,4-dihydroxyphenyl)-3-(2,3,4-trihydroxyphenyl)prop-2-en-1-one] | increased cell viability at a modest but noticeable level
O=C(/C=C/c1ccc(O)c(O)c1O)c1ccc(O)c(O)c1O [Compound 20, (E)-1,3-bis(2,3,4-trihydroxyphenyl)prop-2-en-1-one] | best level of protection

Tested on: XO
Assay: not given
Conditions: read-out: IC50 (XO inhibition); ref [6]; cited from earlier work

Structure (SMILES) | IC50
Oc1ncnc2[nH]ncc12 [Allopurinol] | 0.2 to 50 µM

Same assay, conditions: ref [16]; cited from earlier work

Structure (SMILES) | potency (XO inhibition)
Cc1nc(-c2ccc(OCC(C)C)c(C#N)c2)sc1C(=O)O [febuxostat] | subnanomolar range
